LANA-H2A inh: blocks KSHV LANA binding to histone H2A/H2B | inhibition, % (no concentration beside the values) | cell-free LANA-H2A/H2B peptide, fluorescence polarization | 320,000 compounds, 0.6% hits | Q9QR71; in the data active means inhibition mostly above about 10%, no sharp cut-off; inactive means mostly below about 6.7%
Keap1 Nrf2 FP: Keap1-Nrf2 (human) interaction inhibition; 340,000 compounds, 0.15% hits; Keap1 Kelch-Nrf2 peptide fluorescence polarization, 1536-well; Q14145; inhibition, % at 9.4 µM; in the data active means inhibition above about 12%;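 further: human Keap1 Kelch domain with fluorescein labeled Nrf2 9mer peptide probe; 0% = neutral control wells and 100% = peptide positive control; higher means more block of Keap1 binding to Nrf2 peptide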
CAL PDZ FP-1: CAL PDZ (human) peptide binding inhibition; Q9HD26; purified CAL PDZ, TMR-peptide fluorescence polarization, 1 h; inhibition, % at 24.9 µM; 300,000 compounds, 0.92% hits; AID 602252;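 active means mean inhibition of at least 30% with at least half of replicates also reaching 30%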;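 further: 0% = DMSO neutral control and 100% = excess unlabeled competitor peptide PRC23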
CaV13 FRET inh: Disruptors of the CACNA1D IQ motif to Ca2+-dependent inactivation inhibitor domain association, primary screening, Förster resonance energy transfer in intact living …; inhibition, % at 12.3 µM; 340,000 compounds, 0.098% hits; HEK cells, CFP/YFP FRET ICDI-IQ, plate reader, 10 min; percent FRET-ratio fall versus neutral wells; AID 743397;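 active means mean replicate inhibition of at least 30% and at least 1% of replicates passing that level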;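 further: 0% = median of the neutral control wells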
LANA DNA inh: inhibitors of KSHV LANA C-terminal domain DNA binding. MBP-C-LANA/FAM-LBS DNA binding, fluorescence polarization. inhibition, % at 9 µM. AID 504423. 340,000 compounds, 0.078% hits;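 active means highest replicate inhibition at or above 60% at 9 µM, even if other replicates fall short; inactive means all replicates below 60% inhibition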;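 further: 0% = neutral control wells and 100% = 4 µM acridine orange control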
CAL PDZ FP-2: human CAL PDZ-peptide interaction inhibition | Q9HD26 | purified CAL PDZ, TMR-peptide fluorescence polarization, 1 h | inhibition, % at 20 µM | 330,000 compounds, 0.02% hits;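 active means highest replicate inhibition of at least 40%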;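 further: plate controls were DMSO neutral control wells for no effect and unlabeled competitor peptide control wells for full effect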
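Test system: tagged CAL PDZ domain / Buffer or medium: sodium phosphate/NaCl buffer pH 7.4 with TCEP, IgG, Thesit / Reagent: TMR-labelled reporter peptide T*-PRC34 bound in PDZ groove / Compound dosing: single point, 20 µM / Schedule: 1 h incubation at room temperature before polarization reading / Technique: fluorescence polarization (mP) / Benchmarks: unlabelled peptide, DMSO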
An asterisk follows results filed as active; nt = not tested or not shown; ! = not confirmed by another sample. Sampled rows, rich in hits. Any-hit rate of the full collection: about 1.5%.

SMILES | LANA-H2A inh | Keap1 Nrf2 FP | CAL PDZ FP-1 | CaV13 FRET inh | LANA DNA inh | CAL PDZ FP-2
NC(=O)NCC(=O)N1CCC(C(O)(c2ccccc2)c2ccccc2)CC1 | 1.9 | -1.1 | 79.1* | -4.4 | -1.0 | -1.5
Cc1ccc(OCC(=O)OCCN2C(=O)c3ccccc3C2=O)cc1C | 19.4* | -8.0 | -1.0 | -4.9 | -1.3 | -1.9
COc1ccc(/C=C\C(=O)c2c(O)ccc3c(C)cc(=O)oc23)cc1OC | 16.0* | 3.0 | -0.7 | nt | 0.3 | -0.7
CCOC(=O)/C(C#N)=C/c1ccc(OCC(=O)Nc2ccc(OC)cc2)c(OC)c1 | 1.4 | -2.0 | 74.6* | -4.2 | -0.6 | -1.2
CC(C)CN1CCN(Cc2ccc(CN3CCCCC3)s2)CC1CCO (centres undefined) | 41.4* | -2.5 | -2.9 | -4.5 | 0.0 | -2.0
CCCCN1CC(N2CCCC2)CS1(=O)=O (centres undefined) | nt | nt | nt | -4.6 | nt | nt
C[C@@H]1CN(c2ccc(N3CCN(C(=O)OC(C)(C)C)C[C@H]3C)cc2C#N)CCN1Cc1ccccc1 | nt | nt | nt | -3.8 | nt | nt
c1ccc(Cc2nnc3n2CCCCC3)cc1 | -9.0 | 2.6 | -0.7 | -7.3 | -0.6 | -0.1
Nc1ccc(C(=O)Nc2ccc(Nc3ccncc3)cc2)c([N+](=O)[O-])c1 | nt | nt | nt | -6.2 | nt | nt
CN(C)S(=O)(=O)c1ccc(C(=O)NCc2nnc(SCC(=O)N3CCCCCC3)o2)cc1 | 5.9 | 7.0 | 8.0 | -9.8 | 0.9 | -1.6
C=C(C)C(=O)Nc1cccc(C2=NOC3(C2)C[C@@H](C(N)=O)N(C(=O)C2(C)CC2)C3)c1 (some centres undefined) | 4.1 | -0.8 | -1.6 | -5.8 | 105.2* | 0.4
CC(=O)Nc1sc2c(c1C(N)=O)CCC2 | 3.1 | -0.7 | 67.8* | nt | -0.2 | nt
COc1cc(C2C(C#N)=C(SC)NC3=C2C(=O)CCC3)ccc1O (centres undefined) | 4.4 | 2.2 | 88.7* | 3.1 | -1.6 | -1.1
CCN(CC)S(=O)(=O)c1ccc(NC(=S)NC(=O)C(C)C)cc1 | -0.3 | 2.2 | -2.3 | -2.9 | -0.9 | -1.8
COC(=O)[C@]12C[C@H](CC(=O)N3CCCC3)C(=O)N(Cc3ccccc3)C1=C[C@H](C1CCCC1)O[C@@H]2C | nt | nt | nt | -9.7 | nt | nt
CCOC(=O)c1c(-c2ccc(C)s2)csc1NC(=O)c1cccs1 | -1.5 | -0.7 | -3.2 | -6.3 | -1.2 | -1.0
C[C@@H]1CCCCO[C@@H](CN(C)C(=O)Nc2ccc(F)cc2)[C@@H](C)CN([C@H](C)CO)C(=O)c2cc(NC(=O)Nc3ccc4c(c3)OCO4)ccc2O1 | nt | nt | nt | -5.5 | nt | nt
COc1ccc2c(=O)c3c(=O)n(Cc4ccco4)c(-c4ccco4)nc3oc2c1 | -1.1 | 3.3 | -2.9 | -9.3 | -0.3 | -5.3
CN1[C@@H]2CC(OC(=O)[C@H](CO)c3ccccc3)C[C@H]1[C@@H]1O[C@@H]12 (some centres undefined) | 26.9*! | nt | -7.6 | -4.8 | nt | -0.2
CCOC(=O)c1ccc(-n2c(C)nc3c(cnn3-c3ccc(Cl)cc3)c2=O)cc1 | -0.4 | -7.4 | -3.9 | nt | -1.0 | 1.1
COc1cc(O)ccc1C=O | -5.1 | 3.3 | -5.4 | -2.0 | 0.4 | -0.5
Nc1nsc2ccccc12 | -0.2 | -6.4 | -1.8 | -7.3 | -0.9 | -2.2
CCOC(=O)c1ccc(-n2c(C)nc3c(cnn3-c3ccccc3Cl)c2=O)cc1 | -1.4 | 2.8 | 77.9* | nt | -1.9 | 0.5
Cc1ccc(C(=O)COC(=O)CSc2cccc3cccnc23)c(C)c1 | 16.7* | 2.4 | -2.9 | -4.4 | 1.9 | -2.7
O=c1oc2cc(O)ccc2cc1S(=O)(=O)c1ccccc1 | 4.9 | -2.4 | -1.5 | 31.3* | 1.1 | -2.5
CC(C)CNc1nc(N)c([N+](=O)[O-])c(NCC2CCCO2)n1 (centres undefined) | 1.3 | -5.9 | 6.7 | -2.9 | 1.8 | 0.2
NS(=O)(=O)c1ccc(CNC(=S)NCc2ccc(Cl)cc2)cc1 | 0.4 | -3.0 | -6.0 | -20.5 | -1.7 | -1.5
C[C@H](O)[C@@H]1C(=O)N2CCc3c([nH]c4cccc(-c5ccccc5)c34)[C@@H]2C[C@@H]1N(C)C(=O)c1ccccc1 | nt | nt | nt | -5.0 | nt | nt
